Our source for the MIC values is ChEMBL document CHEMBL1671620, “Mutations in the fks1 gene in Candida albicans, C. tropicalis, and C. krusei correlate with elevated caspofungin MICs uncovered in AM3 medium using the method of the European Committee on Antibiotic Susceptibility Testing” (2008).

The test system of assay [1] is Candida albicans. The assay is described as follows: Antifungal activity against Candida albicans isolate 3 expressing wild type 1,3-beta-glucan synthase grown on RPMI media after 24 hrs by EUCAST microdilution method. The following applies: isolate 3, 24 h. Background: In broth dilution the organism is exposed to a series of concentrations in liquid medium.
For assay [2], the system named is Candida albicans. The assay is described as follows: Antifungal activity against Candida albicans isolate 10 expressing wild type 1,3-beta-glucan synthase grown on RPMI media after 24 hrs by EUCAST microdilution method. The following applies: isolate 10, 24 h.
In assay [3] the test system is Candida albicans. The assay is described as follows: Antifungal activity against Candida albicans isolate 25 expressing wild type 1,3-beta-glucan synthase grown on AM3 media after 48 hrs by EUCAST microdilution method. The format is functional. The following applies: isolate 25, 24 h, in the assay text read “after 24 hrs” for “after 48 hrs”. The essentials: (§1)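 EUCAST (AFST-EUCAST) broth microdilution with caspofungin at 0.015 to 8 μg/ml final, in AM3 with glucose added to 2% final. Final inoculum was 10⁵ yeast cells/ml, with microplates prepared in batches and stored at −20°C. Plates were incubated at 35°C in humid ambient air and read spectrophotometrically after shaking at 24 h and 48 h. MIC was ≥50% growth reduction versus drug-free well; 90% end point also read at both times.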

Assay [4] deals with Candida albicans. The assay is described as follows: Antifungal activity against Candida albicans isolate 3 expressing wild type 1,3-beta-glucan synthase grown on AM3 media after 48 hrs by EUCAST microdilution method. The format is functional. To be noted: isolate 3, 24 h, in the assay text read “after 24 hrs” for “after 48 hrs”. The essentials: as §1
The next assay deals with Candida tropicalis. The assay is described as follows: Antifungal activity against Candida tropicalis ATCC 750 expressing wild type 1,3-beta-glucan synthase grown on RPMI media after 48 hrs by EUCAST microdilution method. The format is functional. The following applies: ATCC 750, 24 h, in the assay text read “24 hrs” for “48 hrs”. The essentials:
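EUCAST (AFST-EUCAST) broth microdilution with caspofungin at 0.015 to 8 μg/ml final, in RPMI 1640 buffered to pH 7.0 with 0.165 M MOPS and glucose added to 2% final. Final inoculum was 10⁵ yeast cells/ml. Plates were incubated at 35°C in humid ambient air and read spectrophotometrically after shaking at 24 h and 48 h. MIC was ≥50% growth reduction versus drug-free well; 90% end point also read at both times.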

Assay [5] has as its system Candida albicans. The assay is described as follows: Antifungal activity against Candida albicans isolate 1 expressing wild type 1,3-beta-glucan synthase grown on RPMI media after 24 hrs by EUCAST microdilution method. The following applies: isolate 1, 24 h.
Assay [6] relates to Candida albicans. The assay is described as follows: Antifungal activity against Candida albicans isolate 23 harboring 1,3-beta-glucan synthase HS2 point mutant grown on AM3 media after 24 hrs by EUCAST microdilution method. The following applies: isolate 23, 24 h.
Assay [7] has as its system Candida albicans. The assay is described as follows: Antifungal activity against Candida albicans isolate 1 expressing wild type 1,3-beta-glucan synthase grown on AM3 media after 48 hrs by EUCAST microdilution method. The format is functional. To be noted: isolate 1, 24 h, in the assay text read “24 hrs” for “48 hrs”. The essentials: as §1

In brackets after ≈: the same amount, converted by molar mass.

In general, MIC refers to the lowest concentration that inhibits growth of the organism. High values mean weaker potency, low ones greater potency.

On to `CC[C@H](C)C[C@H](C)CCCCCCCCC(=O)N[C@H]1C[C@@H](O)[C@@H](NCCN)NC(=O)[C@@H]2[C@@H](O)CCN2C(=O)[C@H]([C@H](O)CCN)NC(=O)[C@H]([C@H](O)[C@@H](O)c2ccc(O)cc2)NC(=O)[C@@H]2C[C@@H](O)CN2C(=O)[C@H]([C@@H](C)O)NC1=O` [CASPOFUNGIN], for which the MIC in the assay on Candida albicans [1] was determined as 0.25 µg/mL (≈ 0.229 µM); with Candida albicans [2], 0.5 µg/mL (≈ 0.457 µM); against Candida albicans [3], 0.03 µg/mL (≈ 0.0274 µM); with Candida albicans [4] it was 0.06 µg/mL (≈ 0.0549 µM); in the assay on Candida tropicalis it was 0.5 µg/mL (≈ 0.457 µM); in the assay on Candida albicans [5], 0.25 µg/mL (≈ 0.229 µM). The MIC worked out at 0.5 µg/mL (≈ 0.457 µM) against Candida albicans [6] and 0.03 µg/mL (≈ 0.0274 µM) with Candida albicans [7].
